Test results reported in ChEMBL document CHEMBL2029338, “Synthesis, biological evaluation, and molecular docking studies of benzyl, alkyl and glycosyl [2-(arylamino)-4,4-dimethyl-6-oxo-cyclohex-1-ene]carbodithioates, as potential immunomodulatory and immunosuppressive agents” (Bioorg Med Chem, 2012).
In brackets after ≈: the same amount, converted by molar mass.

Experiments:
[1] = system: PBMC; assay: Immunosuppressive activity in human PBMC assessed as inhibition of PHA-induced cell proliferation after 72 hrs by [methyl-3H]thymidine incorporation assay; assay type: functional, cell-based
Procedure, shortened: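 Human PBMCs from healthy donor venous blood, isolated by density separation and cultured in RPMI-1640 with 10% FBS. Stimulated with PHA in the presence of increasing compound concentrations for 72 h at 37 °C, 5% CO₂. [methyl-³H]thymidine 0.5 µCi/well added for a further 18 h, then harvested and counted by liquid scintillation. Expressed as % of stimulated control, mean ± SD of triplicates; IC50 derived.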

[2] = system: J774.2; assay: Antiinflammatory activity in lipopolysaccharide-induced mouse J774.2 cells assessed as inhibition of nitric oxide production at 25 ug/mL after 24 hrs by Griess method; assay type: functional; settings: J774.2, 24 h
Procedure, shortened: (§1)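 J774.2 mouse macrophages grown in DMEM with 10% FBS, seeded at 10⁶ cells/mL. NOS-2 induced with E. coli LPS; compounds at 25 µg/mL added right after LPS, 37 °C, 5% CO₂. Supernatant taken at 24 h and nitrite read by Griess reagent (sulfanilamide, then naphthylethylenediamine in 2.5% phosphoric acid), 10 min at 23 °C, A550. Quantified against a sodium nitrite standard curve; mean ± SD of duplicate readings.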

[3] = system: THP-1; assay: Antiinflammatory activity in PMA-stimulated human THP1 cells assessed as inhibition of LPS-induced TNFalpha production at 25 ug/mL after 4 hrs; assay type: functional; settings: THP-1, 4 h
Procedure, shortened: (§2)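 THP-1 cells plated at 2.5 × 10⁵ cells/mL and differentiated to macrophage-like cells with PMA (20 ng/mL final) for 24 h at 37 °C, 5% CO₂. Then stimulated with LPS (50 ng/mL final) and treated with test compounds. TNF-α was measured in supernatant at 4 h and IL-1β at 18 h by DuoSet ELISA.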

[4] = system: THP-1; assay: Antiinflammatory activity in PMA-stimulated human THP1 cells assessed as inhibition of LPS-induced IL-1beta production at 25 ug/mL after 18 hrs; assay type: functional; settings: THP-1, 18 h; procedure, shortened: as §2
[5] = system: PBMC; assay: Immunosuppressive activity against human PBMC assessed as inhibition of PHA/PMA-induced IL2 production after 18 hrs by ELISA
[6] = (§3) Antiinflammatory activity in human whole blood phagocytes assessed as inhibition of respiratory burst measuring ROS after 30 mins by luminol-enhanced chemiluminescence assay; assay type: functional, cell-based; settings: 0.5 h
Procedure, shortened: (§4)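 Luminol-enhanced chemiluminescence of whole blood phagocytes. Compounds at 1.0, 10 and 100 µg/mL in HBSS⁺⁺ (with Ca²⁺/Mg²⁺) were incubated with whole blood diluted 1:50 for 30 min at 37 °C. Luminol and serum-opsonized zymosan (S. cerevisiae) were then added. ROS kinetics were monitored by luminometer for 50 min in repeated scan mode, with positive, negative and blank controls.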

[7] = system: CC-1; assay: Cytotoxicity against Wistar rat CC1 cells after 48 hrs by MTT assay; assay type: cell-based; settings: CC-1, 48 h
Procedure, shortened: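 Plated at 6 × 10⁴ cells/mL for 24 h at 37 °C, 5% CO₂, then exposed to compounds (up to 20 µg/mL) in triplicate for 48 h. MTT 0.5 mg/mL for 4 h, formazan dissolved in DMSO, A540; mean ± SD of triplicates.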

[8] = system: J774.2; assay: Antiinflammatory activity in lipopolysaccharide-induced mouse J774.2 cells assessed as inhibition of nitric oxide production after 24 hrs by Griess method; assay type: functional, cell-based; settings: J774.2, 24 h; procedure, shortened: as §1
[9] = system: 3T3-L1; assay: Cytotoxicity against mouse 3T3L1 cells after 48 hrs by MTT assay; assay type: cell-based; settings: 3T3-L1, 48 h
Procedure, shortened: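 3T3-L1 mouse embryo fibroblasts in DMEM with 10% FBS. Plated at 6 × 10⁴ cells/mL for 24 h at 37 °C, 5% CO₂, then exposed to compounds (up to 20 µg/mL) in triplicate for 48 h. Viability by MTT 0.5 mg/mL for 4 h, DMSO solubilization, absorbance at 540 nm; mean ± SD of triplicates.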

[10] = species on record: Homo sapiens; assay: as §3; assay type: functional, cell-based; procedure, shortened: as §4

Structure (SMILES)	IC50 [6]	IC50 [8]	IC50 [1]	inhibition at 25 µg/mL [2]	inhibition at 25 µg/mL [3]	inhibition at 25 µg/mL [4]	IC50 [5]	IC50 [7]	inhibition [1]	IC50 [9]	inhibition [5]	inhibition [10]
CC(=O)OC[C@H]1O[C@@H](SC(=S)C2=C(Nc3ccc(Br)cc3)CC(C)(C)CC2=O)[C@H](OC(C)=O)[C@@H](OC(C)=O)[C@@H]1OC(C)=O	> 100 µg/mL	7.7 µM	8.8 µg/mL (≈ 12.6 µM)	68.4%	58.7%	59.2%	3.4 µg/mL (≈ 4.85 µM)	19.8 µg/mL (≈ 28.3 µM)	Dose-dependent effect	> 20 µg/mL	Dose-dependent effect	
CC(=O)OC[C@H]1O[C@@H](SC(=S)C2=C(Nc3ccc(Cl)cc3Cl)CC(C)(C)CC2=O)[C@H](OC(C)=O)[C@@H](OC(C)=O)[C@H]1OC(C)=O	5.94 µg/mL		3.9 µg/mL (≈ 5.65 µM)	66.8%	83.8%	86%	2.1 µg/mL (≈ 3.04 µM)	> 20 µg/mL		> 20 µg/mL		
CC(=O)OC[C@H]1O[C@@H](SC(=S)C2=C(Nc3ccc(Cl)cc3)CC(C)(C)CC2=O)[C@H](OC(C)=O)[C@@H](OC(C)=O)[C@@H]1OC(C)=O	90 µg/mL	44.3 µM	9.9 µg/mL (≈ 15.1 µM)	77.3%	83.8%	46.8%	3.5 µg/mL (≈ 5.33 µM)	> 20 µg/mL	Dose-dependent effect	> 20 µg/mL	Dose-dependent effect	
CC1(C)CC(=O)C(C(=S)SCCO)=C(Nc2ccc(Cl)cc2Cl)C1	> 100 µg/mL		> 50 µg/mL	44.8%	-50.3%	16.5%	> 20 µg/mL					
CC(=O)OC[C@H]1O[C@@H](SC(=S)C2=C(Nc3ccc(Cl)cc3Cl)CC(C)(C)CC2=O)[C@H](OC(C)=O)[C@@H](OC(C)=O)[C@@H]1OC(C)=O	> 100 µg/mL	16.1 µM	15.8 µg/mL (≈ 22.9 µM)	57.2%	-48.2%		> 20 µg/mL					
CC(C)=NNC1=C2C(=S)NN=C2CC(C)(C)C1		36.4 µM	13.2 µg/mL (≈ 52.7 µM)				14.7 µg/mL (≈ 58.7 µM)		Dose-dependent effect		Dose-dependent effect	Dose-dependent effect
CC1(C)CC(=O)C=C(Nc2ccc(Br)cc2)C1	> 100 µg/mL	49.1 µM	> 50 µg/mL	62.7%	-31.4%	-26.8%	> 20 µg/mL					
CC1(C)CC(=O)C=C(Nc2ccc(Cl)cc2Cl)C1	> 100 µg/mL		17.6 µg/mL (≈ 61.9 µM)	42.1%	6.3%	38.5%	> 20 µg/mL					
CCCCCCCCCCCSC(=S)C1=C(Nc2ccc(Cl)cc2Cl)CC(C)(C)CC1=O	> 100 µg/mL		> 50 µg/mL	39.7%	29.3%	30.3%	> 20 µg/mL					
CC1(C)CC(=O)C(C(=S)SCc2ccccc2)=C(Nc2ccc(Cl)cc2Cl)C1	> 100 µg/mL		> 50 µg/mL	39.5%	-50.3%	-119%	> 20 µg/mL					
CC1(C)CC(=O)C=C(Nc2ccc(Cl)cc2)C1	> 100 µg/mL	63.8 µM	15 µg/mL (≈ 60.1 µM)	62.4%	-4.3%	17.2%	> 20 µg/mL					

Now from value to compound, other results behind:

IC50 [6]	IC50 [8]	Structure (SMILES)	IC50 [1]	inhibition at 25 µg/mL [2]	inhibition at 25 µg/mL [3]	inhibition at 25 µg/mL [4]	IC50 [5]	IC50 [7]	inhibition [1]	IC50 [9]	inhibition [5]	inhibition [10]
> 100 µg/mL		CCCCSC(=S)C1=C(Nc2ccc(Cl)cc2Cl)CC(C)(C)CC1=O	> 50 µg/mL	35.2%	-14.7%	-22%	> 20 µg/mL					
> 100 µg/mL		CC1(C)CC(=O)C(C(=S)SCCO)=C(Nc2ccc(Cl)cc2)C1	21 µg/mL (≈ 56.8 µM)	43.3%	0%	48.1%	> 20 µg/mL					
> 100 µg/mL		CC1(C)CC(=O)C(C(=S)SCc2ccccc2)=C(Nc2ccc(Br)cc2)C1	> 50 µg/mL	38.5%	-50.3%	-158%	> 20 µg/mL					
> 100 µg/mL		CCCCSC(=S)C1=C(Nc2ccc(Br)cc2)CC(C)(C)CC1=O	> 50 µg/mL	18.9%	-31.4%		> 20 µg/mL					
> 100 µg/mL		CC1(C)CC(=O)C(C(=S)SCCO)=C(Nc2ccc(Br)cc2)C1	8.3 µg/mL (≈ 20 µM)	37%	-33.5%	5.5%	> 20 µg/mL		Dose-dependent effect		Dose-dependent effect	
> 100 µg/mL		CCCCCCCCCCCSC(=S)C1=C(Nc2ccc(Cl)cc2)CC(C)(C)CC1=O	> 50 µg/mL	16.5%	-56.6%	-15.8%	> 20 µg/mL					
> 100 µg/mL		CCCCSC(=S)C1=C(Nc2ccc(Cl)cc2)CC(C)(C)CC1=O	> 50 µg/mL	23.6%	10.5%	-92.9%	> 20 µg/mL					
> 100 µg/mL		CC1(C)CC(=O)C(C(=S)SCc2ccccc2)=C(Nc2ccc(Cl)cc2)C1	> 50 µg/mL	10.4%	-21%	13.1%	> 20 µg/mL					
> 100 µg/mL		CCCCCCCCCCCSC(=S)C1=C(Nc2ccc(Br)cc2)CC(C)(C)CC1=O	> 50 µg/mL	32.1%	-58.7%	-22.7%	> 20 µg/mL					
